Each structure is given as a SMILES string.

Holding throughout (type): functional
In test [1] the test system is Rattus norvegicus. In words: Compound was tested for hypolipidemic activity in male Sprague-Dawley rats by measuring change in body weight after administration of 400 mg dose per kg of diet. The essentials: (§1)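 Orotic acid liver-lipid model: groups of six male Sprague-Dawley rats unless noted. Test compound mixed into the orotic acid diet at the stated mg/kg diet. Diet and water ad libitum for 14 days, with growth and diet intake monitored. Impaired growth with normal intake was taken as toxicity. At sacrifice, liver homogenized in cold 0.63 M phosphate buffer, pH 7.4. Liver triglyceride and cholesterol reported as mg/g wet liver.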

The test system of test [2] is Rattus norvegicus. In words: Compound was tested for hypolipidemic activity in male Sprague-Dawley rats by measuring change in body weight after administration of 600 mg dose per kg of diet. The essentials: as §1
Test [3] deals with Rattus norvegicus. In words: Compound was tested for hypolipidemic activity in male Sprague-Dawley rats by measuring change in body weight after administration of 100 mg dose per kg of diet. Put shortly:
as §1

Test [4] concerns Rattus norvegicus. Briefly: Compound was tested for hypolipidemic activity in male Sprague-Dawley rats by measuring change in body weight after administration of 200 mg dose per kg of diet. Put shortly: as §1
The species entered for test [5] is Rattus norvegicus. In words: The concentration required to reduce liver cholesterol half-way from the average orotic acid level to the basal level. The essentials: (§2)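 Dose-response testing in the 14-day orotic acid diet model, six male Sprague-Dawley rats per group. Midpoint dose (mg/kg diet) read from dose-response curves as the dietary level that brings liver cholesterol or triglyceride half-way between the orotic-acid-fed control and a basal control given no orotic acid.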

Test [6] relates to Rattus norvegicus. In words: Compound was tested for hypolipidemic activity in male Sprague-Dawley rats by measuring amount of liver triglyceride after administration of 100 mg dose per kg of diet. Put shortly:
as §1

The subject of test [7] is Rattus norvegicus. In words: Compound was tested for hypolipidemic activity in male Sprague-Dawley rats by measuring amount of liver triglyceride after administration of 200 mg dose per kg of diet. Put shortly:
as §1

The subject of test [8] is Rattus norvegicus. Briefly: Compound was tested for hypolipidemic activity in male Sprague-Dawley rats by measuring amount of liver triglyceride after administration of 600 mg dose per kg of diet. Put shortly:
as §1

Test [9] relates to Rattus norvegicus. In words: Compound was tested for hypolipidemic activity in male Sprague-Dawley rats by measuring amount of liver cholesterol after administration of 100 mg dose per kg of diet. The essentials:
as §1

Test [10] has as its system Rattus norvegicus. In words: Compound was tested for hypolipidemic activity in male Sprague-Dawley rats by measuring amount of liver cholesterol after administration of 200 mg dose per kg of diet. The essentials:
as §1

Test [11] concerns Rattus norvegicus. Briefly: Compound was tested for hypolipidemic activity in male Sprague-Dawley rats by measuring amount of liver cholesterol after administration of 600 mg dose per kg of diet. The essentials: as §1
Test [12] relates to Rattus norvegicus. In words: Compound was tested for hypolipidemic activity in male Sprague-Dawley rats by measuring amount of liver cholesterol after administration of 400 mg dose per kg of diet. The essentials:
as §1

In test [13] the test system is Rattus norvegicus. In words: Compound was tested for hypolipidemic activity in male Sprague-Dawley rats by measuring amount of liver triglyceride after administration of 400 mg dose per kg of diet. Put shortly:
as §1

The species named for test [14] is Rattus norvegicus. In words: The concentration required to reduce liver triglyceride half-way from the average orotic acid level to the basal level. Put shortly: as §2
The species entered for test [15] is Rattus norvegicus. In words: The activity relative to DPTH in liver cholesterol. The essentials:
(§3)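 Relative activity is the midpoint dose from the orotic acid rat dose-response curves compared against DPTH, with DPTH set to 1.00. Calculated separately for liver cholesterol and for liver triglyceride.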

Test [16] is filed under the species Rattus norvegicus. Briefly: The activity relative to DPTH in liver triglyceride. Put shortly:
as §3

The species entered for test [17] is Rattus norvegicus. Briefly: The activity relative to DPTH. […] in liver cholesterol. Put shortly: as §3
The species entered for test [18] is Rattus norvegicus. In words: The activity relative to DPTH. in liver triglyceride. The essentials:
as §3

For test [19], the system named is Rattus norvegicus. Briefly: Compound was tested for hypolipidemic activity in male Sprague-Dawley rats by measuring change in body weight after administration of 750 mg dose per kg of diet. The essentials:
as §1

Test [20] deals with Rattus norvegicus. Briefly: Compound was tested for hypolipidemic activity in male Sprague-Dawley rats by measuring amount of liver cholesterol after administration of 750 mg dose per kg of diet. The essentials:
as §1

Test [21] has as its system Rattus norvegicus. Briefly: Compound was tested for hypolipidemic activity in male Sprague-Dawley rats by measuring amount of liver triglyceride after administration of 750 mg dose per kg of diet. The essentials: as §1
The subject of test [22] is Rattus norvegicus. Briefly: Compound was tested for hypolipidemic activity in male Sprague-Dawley rats by measuring change in body weight after administration of 770 mg dose per kg of diet. The essentials: as §1
For test [23], the system named is Rattus norvegicus. In words: Compound was tested for hypolipidemic activity in male Sprague-Dawley rats by measuring amount of liver cholesterol after administration of 770 mg dose per kg of diet. Put shortly:
as §1

Test [24] has as its system Rattus norvegicus. Briefly: Compound was tested for hypolipidemic activity in male Sprague-Dawley rats by measuring amount of liver triglyceride after administration of 770 mg dose per kg of diet. Put shortly: as §1
The test system of test [25] is Rattus norvegicus. In words: Compound was tested for hypolipidemic activity in male Sprague-Dawley rats by measuring change in body weight after administration of 729 mg dose per kg of diet. The essentials: as §1
Test [26] has as its system Rattus norvegicus. Briefly: Compound was tested for hypolipidemic activity in male Sprague-Dawley rats by measuring amount of liver triglyceride after administration of 729 mg dose per kg of diet. Put shortly: as §1
For test [27], the system named is Rattus norvegicus. Briefly: Compound was tested for hypolipidemic activity in male Sprague-Dawley rats by measuring amount of liver cholesterol after administration of 729 mg dose per kg of diet. The essentials: as §1
The test system of test [28] is Rattus norvegicus. Briefly: Compound was tested for hypolipidemic activity in male Sprague-Dawley rats by measuring change in body weight after administration of 735 mg dose per kg of diet. Put shortly:
as §1

For test [29], the system named is Rattus norvegicus. Briefly: Compound was tested for hypolipidemic activity in male Sprague-Dawley rats by measuring amount of liver triglyceride after administration of 735 mg dose per kg of diet. The essentials:
as §1

In test [30] the test system is Rattus norvegicus. Briefly: Compound was tested for hypolipidemic activity in male Sprague-Dawley rats by measuring amount of liver cholesterol after administration of 735 mg dose per kg of diet. The essentials: as §1
For test [31], the system named is Rattus norvegicus. In words: Compound was tested for hypolipidemic activity in male Sprague-Dawley rats by measuring change in body weight after administration of 635 mg dose per kg of diet. The essentials:
as §1

Test [32] relates to Rattus norvegicus. Briefly: Compound was tested for hypolipidemic activity in male Sprague-Dawley rats by measuring amount of liver triglyceride after administration of 635 mg dose per kg of diet. Put shortly: as §1
Test [33] has as its system Rattus norvegicus. Briefly: Compound was tested for hypolipidemic activity in male Sprague-Dawley rats by measuring amount of liver cholesterol after administration of 635 mg dose per kg of diet. The essentials:
as §1

With `O=C1NC(=S)NC1(c1ccccn1)c1ccccn1`, the Body weight change in the test on Rattus norvegicus [1] came out at 203 g; in the test on Rattus norvegicus [2] it was 132 g; with Rattus norvegicus [3] it was 180 g; in the test with Rattus norvegicus [4], 181 g. The Midpoint dose in the test filed under Rattus norvegicus [5] is 180 mg/kg; in the test listed under Rattus norvegicus [14], 235 mg/kg. Further, the “Liver TG” value with Rattus norvegicus [6] turned out to be 100 mg/g; in the test with Rattus norvegicus [7] it was 72 mg/g; in the test on Rattus norvegicus [8], 16 mg/g; in the test with Rattus norvegicus [13] it was 28 mg/g. Further, the Liver cholesterol in the test with Rattus norvegicus [9] amounted to 17 mg/g; in the test with Rattus norvegicus [10], 10.3 mg/g; with Rattus norvegicus [11] it was 3 mg/g; in the test with Rattus norvegicus [12], 2.8 mg/g. The Relative activity in the test filed under Rattus norvegicus [15] came to 1.33; in the test listed under Rattus norvegicus [16] it was 0.43.
As for `CCCCN1C(=O)C(c2ccccc2)(c2ccccc2)NC1=S`, the Body weight change was found to be 210 g in the test on Rattus norvegicus [1], 134 g in the test with Rattus norvegicus [2] and 185 g with Rattus norvegicus [4]. Also, the results for the Cholesterol in the test filed under Rattus norvegicus [17] and in the test listed under Rattus norvegicus [5] were 0.71 and 340 mg kg-1 diet, respectively. For the same molecule, the Midpoint dose in the test filed under Rattus norvegicus [5] stood at 340 mg/kg; in the test filed under Rattus norvegicus [14], 450 mg/kg. Also, the figures for the “Liver TG” value in the test with Rattus norvegicus [7], with Rattus norvegicus [8] and in the test with Rattus norvegicus [13] were 97 mg/g, 19 mg/g and 70 mg/g, respectively. Moreover, the Liver cholesterol with Rattus norvegicus [10] was found to be 17.8 mg/g; in the test on Rattus norvegicus [11] it was 4.2 mg/g; with Rattus norvegicus [12], 10.7 mg/g. Besides, the figures for the TG in the test filed under Rattus norvegicus [18] and in the test listed under Rattus norvegicus [14] were 0.22 and 450 mg kg-1 diet, respectively. Also, the Relative activity was found to be 0.71 in the test listed under Rattus norvegicus [15] and 0.22 in the test listed under Rattus norvegicus [16].
In the test with Rattus norvegicus [19], `O=C1NC(=S)NC1(c1ccc(Cl)cc1)c1ccc(Cl)cc1` showed a Body weight change of 91 g. The molecule further gave a Liver cholesterol with Rattus norvegicus [20] of 13.2 mg/g. Further, the “Liver TG” value with Rattus norvegicus [21] turned out to be 82 mg/g.
`O=C1N(c2ccccc2)C(=S)NC1(c1ccccc1)c1ccccc1` showed a Body weight change in the test with Rattus norvegicus [22] of 91 g. Further, the Liver cholesterol in the test with Rattus norvegicus [23] worked out at 8.6 mg/g. Besides, the “Liver TG” value in the test on Rattus norvegicus [24] was found to be 42 mg/g.
In the test on Rattus norvegicus [25], `CCCCN1C(=O)C(c2ccccn2)(c2ccccn2)NC1=S` came in with a Body weight change of 140 g. The “Liver TG” value in the test on Rattus norvegicus [26] turned out to be 85 mg/g. The Liver cholesterol with Rattus norvegicus [27] was 12.2 mg/g.
In turn, `COc1ccc(C2(c3ccc(OC)cc3)NC(=S)NC2=O)cc1` returned a Body weight change in the test with Rattus norvegicus [28] of 135 g. Besides, the “Liver TG” value in the test on Rattus norvegicus [29] came to 82 mg/g. Moreover, in the test with Rattus norvegicus [30], the Liver cholesterol came to 21.6 mg/g.
Regarding `COc1ccc(C2(c3ccccc3)NC(=S)NC2=O)cc1` (racemic), the Body weight change in the test on Rattus norvegicus [31] came out at 144 g. Besides, in the test with Rattus norvegicus [32], the “Liver TG” value stood at 70 mg/g. Moreover, the Liver cholesterol in the test with Rattus norvegicus [33] is 23.1 mg/g.
`O=C1NC(=S)NC1(c1ccccc1)c1ccc(O)cc1` (racemic) had a Body weight change in the test on Rattus norvegicus [31] of 130 g. For the same molecule, in the test with Rattus norvegicus [32], the “Liver TG” value came to 48 mg/g. This molecule yielded a Liver cholesterol in the test on Rattus norvegicus [33] of 9.1 mg/g.
Regarding `O=C1NC(=S)NC1(c1ccccc1)c1ccccc1` [THIOPHENYTOIN], the Body weight change in the test with Rattus norvegicus [2] was 136 g. The values for the Midpoint dose in the test filed under Rattus norvegicus [5] and in the test listed under Rattus norvegicus [14] were 240 mg/kg and 100 mg/kg, respectively. The “Liver TG” value in the test on Rattus norvegicus [8] turned out to be 16 mg/g. In addition, the Liver cholesterol in the test with Rattus norvegicus [11] came to 3 mg/g. For the same molecule, the Relative activity in the test filed under Rattus norvegicus [15] and in the test filed under Rattus norvegicus [16] was 1 throughout.
